Measurements of several laboratories.
Each line is one published result; the experiments were not run side by side.
Read-out: metabolic stability
Host: human

| Structure (SMILES) | medium | concentration | time | pH | setting | scaled CLint [mL/min/kg] |
| --- | --- | --- | --- | --- | --- | --- |
| NC1=N[C@@]2(c3ccc(F)cc3F)CO[C@@H](c3ncco3)C[C@H]2CS1 | liver microsomes | – | – | – | – | < 8.7 |
| Cc1ccc(F)c2cc(C(=O)N[C@@H]3CCC[C@H](N4CCN(C)C(=O)C4)C3)[nH]c12 | hepatocytes | 0.5 µM | 2 h | – | – | 23.7 |
| CC(C)(C)n1cc2c(n1)C(O)C(C)(C)C1(CCN(C(=O)c3ccc4[nH]ncc4c3)CC1)O2 (centres unmarked) | liver microsomes | – | – | – | – | 17 |
| Cc1coc([C@H]2C[C@H]3CSC(N)=N[C@@]3(c3ccc(F)cc3F)CO2)n1 | liver microsomes | – | – | – | – | 69.6 |
| O=C1NCCc2nc(OCc3cccc(F)c3)ccc21 | liver microsomes | – | – | – | – | 25 |
| Cn1cc([C@H]2C[C@H]3CSC(N)=N[C@@]3(c3ccc(F)cc3F)CO2)cn1 | liver microsomes | – | – | – | – | 9.1 |
| Cc1cccnc1C(=O)Nc1ccc(N2C(=O)c3cccc(Cl)c3C2=O)c(Cl)c1 | liver microsomes | 1 µM | – | pH 7.4 | – | 16.1 |
| Nc1nc(-c2ccc(NC(=O)Nc3cc(Br)cc(Br)c3)cc2)c[nH]1 | liver microsomes | 5 µM | – | pH 7.4 | – | < 10.4 |
| CC(C)N1Cc2cc(C(F)(F)F)ncc2C2=CN=C(NCc3c(F)ccc4c3CCO4)N3C=NC(C1=O)C23 (centres unmarked) | liver microsomes | 100 µM | 30 min | – | – | 5.65 |
| Nc1nc(-c2ccc(NC(=O)c3ccc(Cl)c(Cl)c3)cc2F)c[nH]1 | liver microsomes | 5 µM | 1 h | pH 7.4 | – | 10.9 |
| O=C1c2ccc(COc3cccc(F)c3)nc2CCN1c1ccc(F)cc1 | liver microsomes | – | – | – | – | 8.8 |
| CCCN(C)Cc1cc(-c2[nH]c3cccc(F)c3c(=O)c2C)ccc1Cc1ccc(OC(F)(F)F)cc1 | liver microsomes | – | – | – | – | 1040 |
| Cc1ccc(F)c2cc(C(=O)N[C@@H]3CCC[C@H](c4ccncc4)C3)[nH]c12 | hepatocytes | 0.5 µM | 2 h | – | – | 32.3 |
| O=C1c2ccc(OCc3cccc(F)c3)nc2CCN1c1ccc(F)cn1 | liver microsomes | – | – | – | – | 18 |
| Cc1cc([C@H]2C[C@H]3CSC(N)=N[C@@]3(c3ccc(F)cc3F)CO2)on1 | liver microsomes | – | – | – | – | 55.2 |
| CC(=O)Nc1cc(Nc2cc(NC3CC3)n3ncc(C#N)c3n2)ccc1N(C)C[C@@H]1CCCN1 | hepatocytes | 1 µM | – | – | serum-free | 0.8 |
| Nc1nc(-c2ccc(NC(=O)Nc3ccc(-c4c[nH]c(N)n4)c(F)c3)cc2F)c[nH]1 | liver microsomes | 5 µM | – | pH 7.4 | – | < 20.8 |
| Cc1cc([C@H]2C[C@H]3[C@@H](CF)SC(N)=N[C@@]3(c3ccc(F)cc3F)CO2)on1 | liver microsomes | – | – | – | – | < 8 |
| O=C1C2N=CN3C(NCc4c(F)ccc5c4CCO5)=NC=C(c4cnc(C(F)(F)F)cc4CN1CC(F)F)C23 (centres unmarked) | liver microsomes | 100 µM | 30 min | – | – | 11.4 |
| Cc1cc(NC(=O)Cc2ccc(F)c(C#N)c2)n(CC2CCCCC2)n1 | liver microsomes | – | – | – | – | 648 |
